Activity calls are given as the source filed them. The rule behind the calls is not given here.
What was measured:
Mus musculus [1] = experiment: Osteogenic activity in Balb/c mouse drill-hole fracture model assessed as trabecular separation at 1 mg/kg, po qd via gavage for 21 days by micro-CT method (reference value: 0.219 +/- 0.015 millimeter)
Mus musculus [2] = experiment: Osteogenic activity in Balb/c mouse drill-hole fracture model assessed as increase in BMP4 mRNA level at 1 mg/kg, po qd via gavage for 21 days by RT-PCR method
Mus musculus [3] = experiment: Osteogenic activity in Balb/c mouse drill-hole fracture model assessed as increase in Runx2 mRNA level at 1 mg/kg, po qd via gavage for 21 days by RT-PCR method
Mus musculus [4] = experiment: Osteogenic activity in Balb/c mouse drill-hole fracture model assessed as trabecular thickness at 1 mg/kg, po qd via gavage for 21 days by micro-CT method (reference value: 0.111 +/- 0.006 millimeter)
[5] = Induction of osteoblast differentiation in mouse calvarial cells assessed as increase in BMP2 mRNA expression at 1 pM after 24 hrs by qRT-PCR method relative to control; type: functional, Calvarial cell
Outline: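 Mouse calvarial osteoblasts exposed to 1 pM for 24 h; BMP2, RunX2 and COL1 mRNA by quantitative PCR with GAPDH as internal control. Mean ± SE of three independent experiments versus untreated cells.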

Mus musculus [6] = experiment: Anti-osteoporotic activity in ovariectomized postmenopausal Balb/c mouse model assessed as vertebrae compressive strength by measuring stiffness at 1 mg/kg, po qd via gavage for 6 weeks by micro CT-scan analysis (reference value: 345.7 +/- 5.08 N/mm); type: functional
Outline: (§1)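 Female Balb/c mice, 8 weeks old, ovariectomized, 6 weeks osteopenia development, then 1.0 mg/kg/day or gum acacia vehicle by oral gavage once daily for 6 weeks (sham, OVx and treated groups). Bones collected after sacrifice for micro-CT of trabecular microarchitecture (BV/TV, Tb.N, Tb.Th, Tb.Sp, SMI) and biomechanical testing of femur and vertebrae (energy, stiffness); mean ± SE versus OVx.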

Mus musculus [7] = experiment: Estrogenic effect in uterine of ovariectomized postmenopausal Balb/c mouse model assessed as total uterine area at 1 mg/kg, po qd via gavage for 6 weeks (reference value: 837.2 +/- 36.09 um2); type: ADME, organism-based; conditions: in vivo, 1008 h
Mus musculus [8] = experiment: Estrogenic effect in uterine of ovariectomized postmenopausal Balb/c mouse model assessed as luminal area at 1 mg/kg, po qd via gavage for 6 weeks (reference value: 57.5 +/- 1.19 um2); type: ADME, organism-based; conditions: in vivo, 1008 h
Mus musculus [9] = experiment: Anti-osteoporotic activity in ovariectomized postmenopausal Balb/c mouse model assessed as improvement in micro-artchitectural parameter in vertebrae by measuring trabecular separation at 1 mg/kg, po qd via gavage for 6 weeks by micro CT-scan analysis (reference value: 0.288 +/- 0.021 millimeter); type: functional
Outline: as §1

Mus musculus [10] = experiment: Anti-osteoporotic activity in ovariectomized postmenopausal Balb/c mouse model assessed as trabecular bone formation by measuring increase in bone volume fraction at 1 mg/kg, po qd via gavage for 6 weeks by micro CT-scan analysis relative to control; type: functional
Outline: as §1

Mus musculus [11] = experiment: In vivo induction of osteogenesis in Balb/c mouse assessed as bone formation at 0.5 to 1 mg/kg/day, sc over calvarial surface for 5 consecutive days by hematoxylin and eosin staining based fluorescence microscopic method; type: functional, organism-based
Outline: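 Three-week-old Balb/c mice (3 per group) injected subcutaneously over the calvarial surface daily for 5 consecutive days at 0.1, 0.5, 1 and 5 mg/kg/day. Calvaria fixed in 4% formaldehyde, paraffin-embedded, H&E-stained; tetracycline and calcein (20 mg/kg each, ip) given for MAR/BFR histomorphometry; calvarial mRNA by RT-PCR. Mean ± SE, three independent experiments, versus untreated.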

Mus musculus [12] = experiment: Anti-osteoporotic activity in ovariectomized postmenopausal Balb/c mouse model assessed as increase in Osx gene expression in femur bone at 1 mg/kg, po qd via gavage for 6 weeks by RT-PCR method; type: functional, organism-based
Outline: (§2)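 Eight-week-old female Balb/c mice, ovariectomized and left 6 weeks for osteopenia to develop; groups sham+vehicle, OVx+vehicle, OVx+1.0 mg/kg/day, dosed once daily by oral gavage for 6 weeks in gum acacia/distilled water vehicle. Mice kept at 21°C, 12 h light/dark, chow and water ad libitum. Femoral bone mRNA or serum measured after sacrifice; mean ± SE versus OVx group.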

Mus musculus [13] = experiment: Anti-osteoporotic activity in ovariectomized postmenopausal Balb/c mouse model assessed as decrease in RANKL mRNA expression at 1 mg/kg, po qd via gavage for 6 weeks by RT-PCR method; type: functional, organism-based
Outline: as §2

Calvarial cell = experiment: Induction of mineralization in mouse calvarial cells assessed as calcium nodule formation at Emax incubated for 12 days by alizarin red-S staining based spectrophotometric method; type: functional
Outline: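 Primary mouse calvarial osteoblasts treated with or without compound for 12 days, fixed in 4% formaldehyde, stained with alizarin red-S, and the stain extracted and quantified by the acetic acid method.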

Mus musculus [14] = experiment: Osteogenic activity in Balb/c mouse drill-hole fracture model assessed as increase in OCN mRNA level at 1 mg/kg, po qd via gavage for 21 days by RT-PCR method relative to control

Q: Which Activity (Mus musculus [1]) does the source give for `COc1cc2oc(=O)cc(-c3ccccc3)c2cc1OCCCCCN1CCN(C)CC1` here?
A: The Activity was 0.164 mm.

Q: What about the Activity (Mus musculus [2]) of the same compound?
A: Its Activity is “Active”.

Q: What about the Activity (Mus musculus [3]) of the same compound?
A: Its Activity is “Active”.

Q: What about the Activity (Mus musculus [4]) of the same compound?
A: The Activity was 0.166 mm.

Q: What about the “fold change (FC)” value [5] of the same compound?
A: Its value is 2.

Q: What about the Activity (Mus musculus [6]) of the same compound?
A: Its Activity is 381.35 N/mm.

Q: What about the Activity (Mus musculus [7]) of the same compound?
A: The Activity was 958.6 um2.

Q: What about the Activity (Mus musculus [8]) of the same compound?
A: The Activity was 75.75 um2.

Q: What about the Activity (Mus musculus [9]) of the same compound?
A: The Activity was 0.167 mm.

Q: And the “fold change (FC)” value (Mus musculus [10])?
A: Its value is 1.5.

Q: What about the Activity (Mus musculus [11]) of the same compound?
A: The Activity was “Active”.

Q: And the Activity (Mus musculus [12])?
A: Its Activity is “Active”.

Q: What about the Activity (Mus musculus [13]) of the same compound?
A: The Activity was “Active”.

Q: And the Activity (Calvarial cell)?
A: The Activity was “Active”.

Q: And the “fold change (FC)” value (Mus musculus [14])?
A: Its value is 6.

Source: ChEMBL document CHEMBL4007469, “Design and synthesis of dalbergin analogues and evaluation of anti-osteoporotic activity” (Bioorg Med Chem Lett, 2017)
